Experiments:
[1] = target: Small conductance calcium-activated potassium channel (Rattus norvegicus) (UniProt P70604+P70606+P70605); test: Displacement of [125I]apamin from calcium-activated potassium (SK) channels of rat cortex at 10 uM
Procedure, shortened: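 Rat cortical synaptosomes (0.2 mg protein/mL) in 10 mM Tris-HCl pH 7.5 with 5.4 mM KCl and 0.1% BSA. Incubated 1 h at 0 °C with about 10 pM 125I-apamin and 10 μM drug. Filtered on polyethylenimine-coated GF/C filters, washed twice, counted by scintillation. Nonspecific binding defined with 0.1 μM unlabeled apamin; filter binding without synaptosomes subtracted.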

[2] = target: Small conductance calcium-activated potassium channel (Rattus norvegicus, UniProt P70604+P70606+P70605); test: Inhibition of [125I]apamin binding to calcium-activated potassium (SK) channel of rat cortex
Procedure, shortened: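 Cortical synaptosomes (0.2 mg protein/mL), Tris-HCl 10 mM pH 7.5 buffer with 5.4 mM KCl and 0.1% BSA. 1 h at 0 °C with ±10 pM 125I-apamin and nine drug concentrations (10-4–10-7 M); run for drugs displacing at least 20% at 10 μM. Polyethylenimine-coated GF/C filtration, scintillation counting. Nonspecific binding with 0.1 μM apamin; curve-fitted.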

## COc1ccc(CC2c3c(cccc3C(C)C)CC[N+]2(C)C)cc1OC.[I-] (stereo not given)
[1]
  Displacement: 55%
[2]
  IC50: 8.6 µM
  Ki: 1.6 µM

## COc1ccc(CC2c3c(C)cccc3CC[N+]2(C)C)cc1OC.[I-] (stereo not given)
[1]
  Displacement: 24%
[2]
  IC50: 28.4 µM
  Ki: 5.5 µM

## CCc1cccc2c1C(Cc1ccc(OC)c(OC)c1)N(C)CC2 (stereo not given)
[1]
  Displacement: 2%

## COc1ccc(CC2c3c(Cl)cccc3CCN2C)cc1OC (stereo not given)
[1]
  Displacement: 5%

## COc1ccc(CC2c3cccc(Cl)c3CC[N+]2(C)C)cc1OC (stereo not given)
[1]
  Displacement: 27%
[2]
  IC50: 39.6 µM
  Ki: 7.6 µM

## COc1ccc(CC2c3c(C)cccc3CCN2C)cc1OC (stereo not given)
[1]
  Displacement: 10%

## COc1ccc(C[C@H]2c3cc(OC)c(OC)cc3CC[N+]2(C)C)cc1OC.[I-] [LAUDANOSINE METHIODIDE]
[1]
  Displacement: 57%
[2]
  IC50: 8.7 µM
  Ki: 1.6 µM

## COc1ccc(CC2c3sc(C)cc3CCN2C)cc1OC (stereo not given)
[1]
  Displacement: 1%

## COc1ccc(CC2c3sccc3CC[N+]2(C)C)cc1OC (stereo not given)
[1]
  Displacement: 15%

## COc1ccc(CC2c3c(Br)cccc3CC[N+]2(C)C)cc1OC.[I-] (stereo not given)
[1]
  Displacement: 26%
[2]
  IC50: 35.2 µM
  Ki: 6.8 µM

## CCc1cccc2c1C(Cc1ccc(OC)c(OC)c1)[N+](C)(C)CC2.[I-] (stereo not given)
[1]
  Displacement: 44%
[2]
  IC50: 13.6 µM
  Ki: 2.6 µM

## COc1ccc(CC2c3c(cccc3OC)CC[N+]2(C)C)cc1OC (stereo not given)
[1]
  Displacement: 9%

## COc1ccc(CC2c3c(Br)cccc3CCN2C)cc1OC (stereo not given)
[1]
  Displacement: 10%

## COc1ccc2c(c1OC)C(=O)OC2C1c2c(cc3c(c2OC)OCO3)CC[N+]1(C)C.[I-] (stereo not given)
[1]
  Displacement: 27%
[2]
  IC50: 14.1 µM
  Ki: 3.6 µM

## COc1ccc(CC2c3cccc(Cl)c3CCN2C)cc1OC (stereo not given)
[1]
  Displacement: 8%

## COc1ccc(CC2c3sc(C)cc3CC[N+]2(C)C)cc1OC (stereo not given)
[1]
  Displacement: 18%

## COc1ccc(CC2c3cccc(Br)c3CCN2C)cc1OC (stereo not given)
[1]
  Displacement: 1%

## COc1ccc(CC2c3c(Cl)cccc3CC[N+]2(C)C)cc1OC.[I-] (stereo not given)
[1]
  Displacement: 23%
[2]
  IC50: 50 µM
  Ki: 9.3 µM

## COc1ccc(CC2c3sccc3CCN2C)cc1OC (stereo not given)
[1]
  Displacement: 2%

## COc1ccc(CC2c3c(cccc3C(C)C)CCN2C)cc1OC (stereo not given)
[1]
  Displacement: 10%

## COc1ccc(CC2c3cccc(Br)c3CC[N+]2(C)C)cc1OC (stereo not given)
[1]
  Displacement: 29%
[2]
  IC50: 25.4 µM
  Ki: 4.9 µM

## COc1ccc(CC2c3c(cccc3OC)CCN2C)cc1OC (stereo not given)
[1]
  Displacement: 1%

Reference: ChEMBL document CHEMBL1140341, “Synthesis and radioligand binding studies of C-5- and C-8-substituted 1-(3,4-dimethoxybenzyl)-2,2-dimethyl-1,2,3,4-tetrahydroisoquinoliniums as SK channel blockers related to N-methyl-laudanosine and N-methyl-noscapine” (J Med Chem, 2005)
